Compound activity: PubChem BioAssay, Sanford-Burnham Center for Chemical Genomics
Compounds with a hit are over-represented: about 1.3% of the library has one in this group of screens.
Diaphorase act = diaphorase activation or chemical reduction counter-screen. Diaphorase/resazurin coupled assay, resorufin fluorescence, 16 min; stronger effect = higher value; 1 = vehicle wells, 0 = NADH-free wells. activation factor at 20 µM. 190,000 tested, 0.005% active. AID 1229;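 active means diaphorase activity raised at least twofold by the compound at 20 µM; inactive means activation factor below 2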
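Material: Purified diaphorase enzyme from Clostridium kluyveri | Buffer or medium: 50 mM HEPES pH 7.4 with 4.542 mM MgCl2, 0.005% Tween 20 | Times: 16 min enzyme reaction, ambient temperature | Signal: Red resorufin fluorescence at 544/590 nm excitation/emission | Measure: Increased resorufin signal from activators or reducing compounds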
HKDC1 inh = HKDC1 (human) hexokinase inhibition; recombinant HKDC1, G6PDH/diaphorase resazurin coupled fluorescence; inhibition, % at 20 µM; 340,000 tested, 0.16% active;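 active means inhibition above about 35% when tested at 20 µM, limit read from the data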
Target sequence (Q2TB90 whole entry, looked up): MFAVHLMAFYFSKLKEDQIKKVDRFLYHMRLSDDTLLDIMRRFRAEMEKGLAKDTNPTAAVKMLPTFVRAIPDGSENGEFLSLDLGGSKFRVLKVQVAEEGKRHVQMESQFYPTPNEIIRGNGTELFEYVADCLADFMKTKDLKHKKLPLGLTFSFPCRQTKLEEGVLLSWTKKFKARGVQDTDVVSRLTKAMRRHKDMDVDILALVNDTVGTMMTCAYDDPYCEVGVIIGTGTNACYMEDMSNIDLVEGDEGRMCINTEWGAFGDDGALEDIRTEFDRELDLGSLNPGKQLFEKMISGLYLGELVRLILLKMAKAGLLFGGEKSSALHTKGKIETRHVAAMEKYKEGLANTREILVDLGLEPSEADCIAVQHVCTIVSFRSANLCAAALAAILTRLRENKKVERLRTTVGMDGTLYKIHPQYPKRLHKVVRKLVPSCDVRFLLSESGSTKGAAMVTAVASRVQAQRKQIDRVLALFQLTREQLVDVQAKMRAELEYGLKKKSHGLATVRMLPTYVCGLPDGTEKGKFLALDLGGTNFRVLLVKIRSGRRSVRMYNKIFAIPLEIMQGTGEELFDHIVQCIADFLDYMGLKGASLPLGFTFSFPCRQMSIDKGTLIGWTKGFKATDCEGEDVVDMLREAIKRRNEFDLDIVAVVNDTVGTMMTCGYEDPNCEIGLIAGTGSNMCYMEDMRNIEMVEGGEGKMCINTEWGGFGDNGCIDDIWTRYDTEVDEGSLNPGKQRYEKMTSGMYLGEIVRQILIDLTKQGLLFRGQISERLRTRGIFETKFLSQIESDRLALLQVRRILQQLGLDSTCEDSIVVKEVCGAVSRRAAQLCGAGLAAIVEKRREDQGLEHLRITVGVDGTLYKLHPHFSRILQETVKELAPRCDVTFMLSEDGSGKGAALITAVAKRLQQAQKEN
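System: Recombinant HKDC1 hexokinase | Amount: HKDC1 at 5 µg/mL | Reagent: Glucose with 1 mM ATP | Doses: Single 20 µM dose | Incubation: Reaction time 90 min, room temperature, protected from light | Signal: Coupled resazurin fluorescence, excitation 525 nm, emission 613 nm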
PfGluPho inh = PfG6PD (Plasmodium falciparum) enzyme inhibition; PfGluPho enzyme, NADPH resazurin-diaphorase fluorescence; inhibition, % at 20 µM; 350,000 tested, 0.78% active;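 active means inhibition reaching at least a set limit at 20 µM in the primary screen, cut at about 59% in these data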
Diaphorase inh = diaphorase inhibition or chemical oxidation counter-screen; diaphorase resazurin-to-resorufin fluorescence, NADH, 16 min; bacterial (C. kluyveri) enzyme, not human; inhibition, % at 20 µM; 190,000 tested, 0.69% active;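 active means primary screen inhibition at 20 µM above a set limit, cut at about 50% in these data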
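Benchmarks: positive control wells lacking NADH, neutral wells with DMSO only. System: bacterial diaphorase enzyme (C. kluyveri). Input: 0.14 U/mL diaphorase, enzyme working solution. Detection: resorufin fluorescence, excitation 544 nm, emission 590 nm. Times: 16-min room-temperature incubation before reading.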
G6PDH CS = inhibits Leuconostoc G6PDH, flagging false hits in G6PDH-based assays | Purified L. mesenteroides G6PDH, diaphorase/resazurin coupled fluorescence, 45 min | 200,000 tested, 0.12% active | inhibition, % at 5 µM; in the data active means inhibition above about 50%
PfG6PD confirm = confirmation of Plasmodium falciparum G6PD inhibitors; AID 504753; shares compounds with PfGluPho inh; inhibition, % at 20 µM; recombinant PfGluPho, NADPH-diaphorase-resazurin fluorescence; 2,400 tested, 34% active;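 active means inhibition of at least 50% at 20 µM in any single replicate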
Diaph ctr 10uM = counter-screen for P. falciparum G6PD inhibitors: diaphorase inhibitors, oxidizers; shares compounds with PfGluPho inh; diaphorase-coupled resazurin reduction, fluorescence, NADPH 10 uM; inhibition, % at 20 µM; 820 tested, 39% active; AID 504862;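 active means average inhibition reaching 50% or more with the compound at 20 µM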;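 further: resorufin red fluorescence formed as diaphorase reduces resazurin using NADPH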
Diaph ctr 30uM = counter-screen for P. falciparum G6PD inhibitors: diaphorase inhibitors, oxidizers; 820 tested, 29% active; inhibition, % at 20 µM; Diaphorase/resazurin coupled assay, resorufin fluorescence, 30 uM NADPH; shares compounds with PfGluPho inh;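 active means inhibition averaging 50% or more, tested at 20 µM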
A number is an active result; n = inactive; x = not tested or not shown; ! = not active in a repeat.

SMILES | Diaphorase act | HKDC1 inh | PfGluPho inh | Diaphorase inh | G6PDH CS | PfG6PD confirm | others
CCn1c(C)nc2cc(C(=O)NNC(=S)Nc3ccc(C)cc3)ccc21 | x | n | n | x | x | x
CC(=O)c1ccc(NC(=S)Nc2cccc3cnccc23)cc1 | x | n | 64 | x | x | n
Cc1ccc2nc(-c3ccc(NC(=S)NC4CC(C)(C)NC(C)(C)C4)cc3)sc2c1 | n | n | 93.2 | n | n | 111.2 | Diaph ctr 10uM=n;Diaph ctr 30uM=n
CCOC(=O)C(C)Sc1nc(N2CCOCC2)c2c(c1C#N)CC(C)(C)OC2 (centres undefined) | x | n | n | x | x | x
Cc1ccc(C2=CSC3=NCCN23)c(C)c1 | n | n | 62.5 | n | n | n
CCOC(=O)c1c(C)[nH]c(C)c1C(=O)COC(=O)/C=C/c1ccco1 | x | n | 82 | x | x | 67 | Diaph ctr 10uM=74;Diaph ctr 30uM=57
CCc1ccccc1N(CC(=O)NCc1ccco1)C(=O)c1snc(C(N)=O)c1N | n | n | n | n | n | x
O=S(=O)(Nc1cccc2ccccc12)c1ccccc1 | x | n | n | x | x | x
COc1ccc(-n2c(C)cc(C(=O)CSc3nnc(-c4ccoc4C)n3C)c2C)cc1 | n | n | 67 | n | n | n
COc1ccccc1NC(=O)c1ccc(-n2cccn2)c([N+](=O)[O-])c1 | n | n | n | n | n | x
CCOc1ccccc1OCC(=O)NN=C1CCCC(=O)C1 | x | n | n | x | x | x
CC1=NOC(=O)/C1=C\c1ccc(-c2ccccc2Br)o1 | n | n | 95.2 | n | n | 51.0 | Diaph ctr 10uM=n;Diaph ctr 30uM=n
CCCCC1=CC2=C(c3ccco3)C(=O)C(C)(OC(=O)c3ccc(OC)cc3)C(=O)C2=CN1C1CC1 (centres undefined) | x | n | n | x | x | x
Cc1ccc(Cc2c(-c3ccc(F)cc3)nc3ccc(Cl)cn23)cc1 | x | x | 62 | x | x | n
O=C(CNc1ccc2c(c1)OCO2)N/N=C\c1cn(Cc2ccccc2)c2ccccc12 | n | n | 67 | n | n | 51 | Diaph ctr 10uM=n;Diaph ctr 30uM=n
CCC(=O)OCCNc1cc(Sc2nc3ccccc3s2)c2nonc2c1[N+](=O)[O-] | n | n | 79 | 58 | n | 64 | Diaph ctr 10uM=n;Diaph ctr 30uM=n
CCOc1ccc(-c2cn(-c3ccccc3OC)c(=S)[nH]2)cc1 | x | n | n | x | x | x
CCOc1ccc2c(c1)C(C)=CC(C)(C)N2 | x | n | 89.7 | x | x | n
Oc1ccc(N2CCN(C(c3cccs3)c3nnnn3CCc3ccccc3)CC2)cc1 (centres undefined) | n | n | 66 | n | n | n
O=C(CSc1n[nH]c(-c2ccccc2O)n1)NC1CCCCC1 | x | n | n | x | x | x
COc1ccc2nc(N=Nc3ccc(N(C)C)cc3)sc2c1 | n | n | n | n | n | x
N#Cc1cc(-c2ccccc2)nn1-c1ccccc1 | n | n | 80.4 | n | n | n
Cc1cc(C(C)C)n2c(nc3ccccc32)c1C#N | n | x | x | n | n | x
COc1ccc(/C=N/NC(=O)c2nnn(-c3nonc3N)c2-c2cccs2)cc1OC | x | n | n | x | x | x
COc1ccc(C(=O)c2c(C(F)(F)F)oc3c2C(=O)c2ccccc2C3=O)cc1 | n | n | 76.5 | n | 54.4 | 34.6 | Diaph ctr 10uM=n;Diaph ctr 30uM=n
SMILES | Diaphorase act | HKDC1 inh | PfGluPho inh | Diaphorase inh | G6PDH CS | PfG6PD confirm | others
O=C1/C(=C/Nc2ccc3c(c2)OCO3)CCc2ccccc21 | n | n | 88.0 | 74.8 | 53.1 | n
CC1(C)Cc2c(c(N3CCOCC3)nc3sc(C(=O)Nc4ccccc4)c(N)c23)CO1 | x | n | n | x | x | x
COc1ccc(S(=O)(=O)N2CCN(C(=O)c3cnc(C)cn3)CC2)cc1 | n | n | n | n | n | x
Cn1c(=O)[nH]c(=O)c2c1nc(SCC(=O)O)n2CCc1ccccc1 | n | n | 63 | n | n | n
Cc1c(C(=O)Nc2nc(-c3ccccn3)cs2)oc2ccccc12 | x | n | 62 | x | x | n
CCCCC1C(=O)N(c2ccccc2)N(c2ccc(O)cc2)C1=O (centres undefined) | x | n | 77.8 | x | x | 53.8 | Diaph ctr 10uM=n;Diaph ctr 30uM=n
O=C(CS(=O)(=O)c1c[nH]c2ccccc12)Nc1ccc(F)cc1 | x | n | n | x | x | x
Cc1cccc(NC(=S)NCCc2ccccc2)n1 | n | n | 70 | n | n | n
Cc1ccc(-n2sc3cc(F)ccc3c2=O)c(C)c1 | x | x | 124 | x | x | 104 | Diaph ctr 10uM=n;Diaph ctr 30uM=n
COc1cc2c(cc1NC(=O)Nc1ccc(C)cc1)oc1ccccc12 | n | n | n | n | n | x
Clc1ccc2nc(-c3ccc4c(c3)OCO4)cn2c1 | n | n | 73 | n | n | 50 | Diaph ctr 10uM=n;Diaph ctr 30uM=n
CCCn1cc(S(=O)(=O)CC(=O)N2CCc3ccccc32)c2ccccc21 | n | n | n | n | n | x
Cc1ccc(S(=O)(=O)Nc2ccccc2N=Cc2ccc([N+](=O)[O-])cc2[N+](=O)[O-])cc1 | x | n | 84 | x | x | n
CC(NC(=O)COC(=O)C1CC1C)c1cccc(Cl)c1 (centres undefined) | x | n | n | x | x | x
Cc1ccc(/C=C/C(=O)OCC(=O)NCc2cccs2)o1 | x | n | 61.0 | x | x | n
Cc1ccc(Cc2c(-c3ccc(F)cc3)nc3cc(C)ccn23)cc1 | x | x | 71 | x | x | n
CC1CCCCN1C(=O)Cn1c(=O)oc2ccccc21 (centres undefined) | x | n | n | x | x | x
O=c1[nH]c(CN2CCN(c3ccc(O)cc3)CC2)nc2scc(-c3ccc(Cl)cc3)c12 | n | n | 78 | n | n | n
O=C(COc1cccc(C(F)(F)F)c1)N1CCN(c2ccc(O)cc2)CC1 | n | n | 61 | n | n | n
COc1cccc(CNC(=O)c2ccc(C3SCCS3)cc2)c1 | x | n | n | x | x | x
O=C(c1cnc2sccn2c1=O)N1CCCc2ccccc21 | n | n | n | n | n | x
COc1ccc(C(=O)NCC2(c3ccc(OC)c(OC)c3)CCCC2)cc1OC | x | x | n | x | x | x
CCOC(=O)C1=C(C)Nc2nc(=S)[nH]n2C1c1ccc(Cl)cc1 (centres undefined) | n | n | 61 | n | n | n
O=[N+]([O-])c1nn(-c2ccc3c(c2)OCCO3)n(O)c1=NC1CCCCCC1 | n | n | n | n | n | x
Cc1ccc(C)n1-c1ccc(N(C)C)cc1 | n | n | 62.8 | n | n | n
SMILES | Diaphorase act | HKDC1 inh | PfGluPho inh | Diaphorase inh | G6PDH CS | PfG6PD confirm | others
CCOC(=O)C1=C(C)Nc2ncnn2C1c1ccc(N(C)C)cc1 (centres undefined) | n | n | 61! | n | n | n
COc1ccc(/C=N\NC(=O)c2ccccc2[N+](=O)[O-])cc1COc1c(F)c(F)c(F)c(F)c1F | x | n | n | x | x | x
O=C(CCCOc1ccc(Cl)cc1Cl)N/N=C/c1cccc([N+](=O)[O-])c1 | n | n | 112 | n | n | 69 | Diaph ctr 10uM=59;Diaph ctr 30uM=n
O=C(NNC(=O)c1ccccc1OCc1ccccc1)c1ccccc1O | x | n | 90 | x | x | 69 | Diaph ctr 10uM=56;Diaph ctr 30uM=56
O=C(O)CSc1ncnc2nc[nH]c12 | n | n | n | n | n | x
Cn1cc([N+](=O)[O-])c(C(=O)Nc2ccc3nc(-c4ccccc4)[nH]c3c2)n1 | n | n | 62.3 | n | n | n
